According to article PMC6568325 (ACS chemical biology, 2018):

Legend:
CjMTAN [1] = target: T1, CjMTAN (Campylobacter jejuni subsp. jejuni, UniProt Z9IB28FKP7); test: CjMTAN substrate specificity, steady-state kinetics; format: biochemical; conditions: 25 °C; for Km / kcat: substrate of CjMTAN, 50 mM Hepes-KOH pH 7.4; for h (Hill coefficient): substrate saturation, sigmoidal fit, pH 7.4
Summary of the method: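 Recombinant N-terminally His6-tagged CjMTAN from strain 81-176, expressed in E. coli and Ni-NTA purified. Substrate varied from 1 to 100 µM, with stock concentrations set by A260. Reaction contained 1 U xanthine oxidase to convert released adenine to 2,8-dihydroxyadenine, read at 305 nm (15.5 mM–1 cm–1). Started with 50 nM enzyme and followed up to 5 min. Initial rates in duplicate or triplicate, fitted to Michaelis-Menten and/or allosteric sigmoidal equations.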

CjMTAN [2] = target: T1, CjMTAN; test: CjMTAN inhibition by transition-state analogues; format: biochemical; conditions: for Ki: from initial rates, MTA 1 mM, 25 °C, pH 7.4
C. jejuni [3] = test: C. jejuni growth IC50 in liquid culture media; format: cell-based; conditions: Campylobacter jejuni, 16.4 h, read-out: IC50 C. jejuni growth
C. jejuni [4] = test: C. jejuni growth IC50 on Mueller-Hinton agar; format: cell-based; conditions: Campylobacter jejuni, 144 h, read-out: IC50 C. jejuni growth

Compound | Km (CjMTAN [1]) | kcat (CjMTAN [1]) | Ki (CjMTAN [2]) | other results
C[C@H]1O[C@@H](n2cnc3c(N)ncnc32)[C@H](O)[C@@H]1O [5′-deoxyadenosine] | 21.4 ± 1.3 µM | 0.92 ± 0.02 s⁻¹ | – | h (Hill coefficient) (CjMTAN [1]): 1.8 ± 0.2
Nc1ncnc2c1ncn2[C@@H]1O[C@H](CCC(=O)c2cccc(C(=O)O)c2)[C@@H](O)[C@H]1O [6-amino-6-deoxyfutalosine] | 3.5 ± 0.4 µM | 0.27 ± 0.01 s⁻¹ | – | –
5′-methylthioadenosine | 7.1 ± 0.7 µM | 0.80 ± 0.02 s⁻¹ | – | –
CSC[C@H]1O[C@@H](n2ccc3c(N)ncnc32)[C@H](O)[C@@H]1O [MTT] | – | – | 22100 ± 6080 nM | –
CCCCSC[C@H]1CN(Cc2c[nH]c3c(N)ncnc23)C[C@@H]1O [BTDIA, BuS-DADMe-ImmA] | – | – | 4.1 ± 1 nM | slow-onset inhibition (CjMTAN [2]; CjMTAN): slow-onset tight-binding inhibitors
Nc1ncnc2c1ncn2[C@@H]1O[C@H](CO)[C@@H](O)[C@H]1O [adenosine] | 7.5 ± 0.6 µM | 0.30 ± 0.01 s⁻¹ | – | –
Nc1ncnc2c(CN3CC(O)C(CSc4ccccc4)C3)c[nH]c12 (centres unmarked) [PhTDIA] | – | – | 5.3 ± 0.3 nM | –
Nc1ncnc2c1ncn2[C@@H]1O[C@H](CSCC[C@H](N)C(=O)O)[C@@H](O)[C@H]1O [S-5′-Adenosyl-L-homocysteine, S-5′-adenosyl-L-homocysteine] | 12.2 ± 1.5 µM | 0.55 ± 0.03 s⁻¹ | – | h (Hill coefficient) (CjMTAN [1]): 2.6 ± 0.7
CSC[C@H]1N[C@@H](c2c[nH]c3c(N)ncnc23)[C@H](O)[C@@H]1O [MTIA] | – | – | 32.3 ± 3.4 nM | –
Nc1ncnc2c(CN3C[C@H](CO)[C@@H](O)C3)c[nH]c12 [DIA] | – | – | 2610 ± 332 nM | fold difference in affinity between MTDIA and DIA (CjMTAN [2]; MTDIA 2.9 nM vs DIA 2.7 μM): ~1000 fold
Nc1ncnc2c(CN3CC(O)C(CSc4ccc(Cl)cc4)C3)c[nH]c12 (centres unmarked) [pCPTDIA] | – | – | 4.8 ± 0.3 nM | –
CNC(C)C1CCC(N)C(OC2C(N)CC(N)C(OC3OCC(C)(O)C(NC)C3O)C2O)O1 (centres unmarked) [Gentamicin] | – | – | – | IC50 (C. jejuni [3]): 2100 ± 100 nM; IC50 (C. jejuni [4]): 390 ± 60 nM
5′-deoxy-5′-Pro-DADMe-ImmA [PDIA] | – | – | 5.1 ± 0.6 nM | –
